# Data: ChEMBL document CHEMBL1142193, “Dual targeting of GyrB and ParE by a novel aminobenzimidazole class of antibacterial compounds” (2007)
# The source made the active and inactive calls. The rule behind the calls is not given here.
# Key:
# Staphylococcus aureus [1] = experiment: Antibacterial activity against Staphylococcus aureus ATCC 29213 with GyrB T173N mutation after 18 to 20 hrs; format: functional
# How it was run: (§1)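 MICs followed CLSI guidelines. Strains were grown overnight at 35°C on solid medium. Inocula were prepared with a Prompt system. Compounds were serially diluted twofold in 100% DMSO at 200x and diluted 1:200 into medium, for a final 0.5% DMSO. Plates were incubated at 35°C for 18 to 20 h and read visually. A twofold MIC variation was taken as assay error.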
# Haemophilus influenzae [2] = experiment: Antibacterial activity against novobiocin-resistant Haemophilus influenzae ATCC 51907 with GyrB R140L mutation after 18 to 20 hrs; format: functional; how it was run: as §1
# Enterococcus faecalis [3] = experiment: Antibacterial activity against Enterococcus faecalis ATCC 29212 with GyrB T167I and ParE T169A mutation after 18 to 20 hrs; format: functional; how it was run: as §1
# Staphylococcus aureus [4] = experiment: Antibacterial activity against Staphylococcus aureus ATCC 29213 with GyrB T173N and GrlB T166A mutation after 18 to 20 hrs; format: functional; how it was run: as §1
# Enterococcus faecalis [5] = experiment: Antibacterial activity against Enterococcus faecalis ATCC 29212 with ParE T169A mutation after 18 to 20 hrs; format: functional; how it was run: as §1
# Staphylococcus aureus [6] = experiment: Antibacterial activity against Staphylococcus aureus ATCC 29213 with GyrB T173I mutation after 18 to 20 hrs; format: functional; how it was run: as §1
# Haemophilus influenzae [7] = experiment: Antibacterial activity against Haemophilus influenzae ATCC 51907 with GyrB T169I mutation after 18 to 20 hrs; format: functional; how it was run: as §1
# Enterococcus faecalis [8] = experiment: Antibacterial activity against Enterococcus faecalis ATCC 29212 with GyrB T167I mutation after 18 to 20 hrs; format: functional; how it was run: as §1
# Haemophilus influenzae [9] = experiment: Antibacterial activity against novobiocin-resistant Haemophilus influenzae ATCC 51907 with GyrB R140C mutation after 18 to 20 hrs; format: functional; how it was run: as §1
# Staphylococcus aureus [10] = experiment: Antibacterial activity against Staphylococcus aureus ATCC 29213 without plasmid; format: functional
# Enterococcus faecalis [11] = experiment: Antibacterial activity against Enterococcus faecalis ATCC 29212 with GyrB T167A mutation after 18 to 20 hrs; format: functional; how it was run: as §1
# Staphylococcus aureus [12] = experiment: Antibacterial activity against Staphylococcus aureus ATCC 29213 with GyrB T173N mutation without plasmid; format: functional
# Staphylococcus aureus [13] = experiment: Antibacterial activity against Staphylococcus aureus ATCC 29213 carrying plasmid expressing GyrB R144I mutant; format: functional
# Staphylococcus aureus [14] = experiment: Antibacterial activity against Staphylococcus aureus ATCC 29213 after 18 to 20 hrs; format: functional; how it was run: as §1
# Streptococcus pneumoniae [15] = experiment: Antibacterial activity against Streptococcus pneumoniae ATCC BAA-255 with ParE T172A mutation after 18 to 20 hrs; format: functional; how it was run: as §1
# Staphylococcus aureus [16] = experiment: Antibacterial activity against Staphylococcus aureus ATCC 29213 carrying plasmid expressing GyrB T173I mutant; format: functional
# Staphylococcus aureus [17] = experiment: Antibacterial activity against novobiocin-resistant Staphylococcus aureus ATCC 29213 with GyrB R144I mutation after 18 to 20 hrs; format: functional; how it was run: as §1
# Haemophilus influenzae [18] = experiment: Antibacterial activity against Haemophilus influenzae ATCC 51907 after 18 to 20 hrs; format: functional; how it was run: as §1
# Staphylococcus aureus [19] = experiment: Antibacterial activity against Staphylococcus aureus ATCC 29213 with GyrB R144I mutation without plasmid; format: functional
# Staphylococcus aureus [20] = experiment: Antibacterial activity against Staphylococcus aureus ATCC 29213 carrying plasmid expressing GyrB T173N mutant; format: functional
# Staphylococcus aureus [21] = experiment: Antibacterial activity against Staphylococcus aureus ATCC 29213 carrying plasmid expressing wild type GyrB; format: functional
# Staphylococcus aureus [22] = experiment: Inhibition of RNA synthesis in Staphylococcus aureus ATCC 29213 assessed as [3H]uridine incorporation; format: functional
# How it was run: (§2)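 Log-phase cells exposed in duplicate to compound at 5x MIC; labelled-precursor uptake measured over 15 min, stopped with 10% trichloroacetic acid. Incorporation expressed as percent of untreated control (taken as 100%).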
# Haemophilus influenzae [23] = experiment: Antibacterial activity against novobiocin-resistant Haemophilus influenzae ATCC 51907 with GyrB R140H mutation after 18 to 20 hrs; format: functional; how it was run: as §1
# Staphylococcus aureus [24] = experiment: Inhibition of protein synthesis in Staphylococcus aureus ATCC 29213 assessed as [3H]aminoacid incorporation; format: functional
# Enterococcus faecalis [25] = experiment: Antibacterial activity against Enterococcus faecalis ATCC 29212 after 18 to 20 hrs; format: functional; how it was run: as §1
# Streptococcus pneumoniae [26] = experiment: Antibacterial activity against Streptococcus pneumoniae ATCC BAA-255 with GyrB T172A and ParE T172A mutation after 18 to 20 hrs; format: functional; how it was run: as §1
# Staphylococcus aureus [27] = experiment: Antibacterial activity against Staphylococcus aureus ATCC 29213 with GyrB T173I mutation without plasmid; format: functional
# Streptococcus pneumoniae [28] = experiment: Antibacterial activity against novobiocin-resistant Streptococcus pneumoniae ATCC BAA-255 with GyrB S127L mutation after 18 to 20 hrs; format: functional; how it was run: as §1
# Staphylococcus aureus [29] = experiment: Inhibition of DNA synthesis in Staphylococcus aureus ATCC 29213 assessed as [3H]thymidine incorporation; format: functional; how it was run: as §2
# Enterococcus faecalis [30] = experiment: Antibacterial activity against Enterococcus faecalis ATCC 29212 with GyrB T167A and ParE T169A mutation after 18 to 20 hrs; format: functional; how it was run: as §1
# Staphylococcus aureus [31] = experiment: Antibacterial activity against Staphylococcus aureus ATCC 29213 with GyrB T173I and GrlB T166A mutation after 18 to 20 hrs; format: functional; how it was run: as §1
# Streptococcus pneumoniae [32] = experiment: Antibacterial activity against Streptococcus pneumoniae ATCC BAA-255 after 18 to 20 hrs; format: functional; how it was run: as §1
# Streptococcus pneumoniae [33] = experiment: Antibacterial activity against Streptococcus pneumoniae ATCC BAA-255 with ParE T172I mutation after 18 to 20 hrs; format: functional; how it was run: as §1
# Escherichia coli = experiment: Reduction in steady-state levels of supercoiled pUC18 in Escherichia coli CAG12184 tolC mutant; format: functional, organism-based
# How it was run: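 Cells carrying pUC18 grown at 37°C in caMHB with 100 µg/ml ampicillin to OD600 0.5, then exposed 1 h at 37°C with shaking to a twofold dilution series spanning the MIC. Plasmid isolated, concentrated, run on 1% TBE-agarose alongside supercoiled markers for 16 h, stained with ethidium bromide.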
structure (smiles),measurement,setting,value
O=C(O)c1cn(C2CC2)c2cc(N3CCNCC3)c(F)cc2c1=O [CIPROFLOXACIN],MIC,Staphylococcus aureus [1],0.25 µg/mL
same,MIC,Haemophilus influenzae [2],0.004 µg/mL
same,MIC,Enterococcus faecalis [3],0.5 µg/mL
same,MIC,Staphylococcus aureus [4],0.25 µg/mL
same,MIC,Enterococcus faecalis [5],1 µg/mL
same,MIC,Staphylococcus aureus [6],0.25 µg/mL
same,MIC,Haemophilus influenzae [7],0.004 µg/mL
same,MIC,Enterococcus faecalis [8],1 µg/mL
same,MIC,Haemophilus influenzae [9],0.004 µg/mL
same,MIC,Staphylococcus aureus [10],0.25 µg/mL
same,MIC,Enterococcus faecalis [11],0.5 µg/mL
same,MIC,Staphylococcus aureus [12],0.25 µg/mL
same,MIC,Staphylococcus aureus [13],0.25 µg/mL
same,MIC,Staphylococcus aureus [14],0.25 µg/mL
same,MIC,Streptococcus pneumoniae [15],0.25 µg/mL
same,MIC,Staphylococcus aureus [16],0.25 µg/mL
same,MIC,Staphylococcus aureus [17],0.25 µg/mL
same,MIC,Haemophilus influenzae [18],0.004 µg/mL
same,MIC,Staphylococcus aureus [19],0.25 µg/mL
same,MIC,Staphylococcus aureus [20],0.25 µg/mL
same,MIC,Staphylococcus aureus [21],0.25 µg/mL
same,Activity,Staphylococcus aureus [22],inactive
same,MIC,Haemophilus influenzae [23],0.004 µg/mL
same,Activity,Staphylococcus aureus [24],inactive
same,MIC,Enterococcus faecalis [25],1 µg/mL
same,MIC,Streptococcus pneumoniae [26],0.25 µg/mL
same,MIC,Staphylococcus aureus [27],0.25 µg/mL
same,MIC,Streptococcus pneumoniae [28],0.25 µg/mL
same,Activity,Staphylococcus aureus [29],Active
same,MIC,Enterococcus faecalis [30],0.5 µg/mL
same,MIC,Staphylococcus aureus [31],0.25 µg/mL
CO[C@@H]1[C@@H](OC(N)=O)[C@@H](O)[C@H](Oc2ccc3c(O)c(NC(=O)c4ccc(O)c(CC=C(C)C)c4)c(=O)oc3c2C)OC1(C)C [NOVOBIOCIN],MIC,Staphylococcus aureus [1],0.25 µg/mL
same,MIC,Haemophilus influenzae [2],4 µg/mL
same,MIC,Enterococcus faecalis [3],16 µg/mL
same,MIC,Staphylococcus aureus [4],0.25 µg/mL
same,MIC,Enterococcus faecalis [5],8 µg/mL
same,MIC,Staphylococcus aureus [6],1 µg/mL
same,MIC,Streptococcus pneumoniae [32],0.5 µg/mL
same,MIC,Haemophilus influenzae [7],0.25 µg/mL
same,MIC,Enterococcus faecalis [8],32 µg/mL
same,MIC,Haemophilus influenzae [9],8 µg/mL
same,MIC,Staphylococcus aureus [10],0.13 µg/mL
same,MIC,Enterococcus faecalis [11],16 µg/mL
same,MIC,Staphylococcus aureus [12],0.25 µg/mL
same,MIC,Staphylococcus aureus [13],8 µg/mL
same,MIC,Staphylococcus aureus [14],0.13 µg/mL
same,MIC,Streptococcus pneumoniae [15],0.5 µg/mL
same,MIC,Staphylococcus aureus [16],0.5 µg/mL
same,MIC,Staphylococcus aureus [17],8 µg/mL
same,MIC,Haemophilus influenzae [18],0.064 µg/mL
same,MIC,Staphylococcus aureus [19],8 µg/mL
same,MIC,Staphylococcus aureus [20],0.13 µg/mL
same,MIC,Staphylococcus aureus [21],0.13 µg/mL
same,MIC,Haemophilus influenzae [23],4 µg/mL
same,MIC,Streptococcus pneumoniae [33],0.5 µg/mL
same,MIC,Enterococcus faecalis [25],8 µg/mL
same,MIC,Streptococcus pneumoniae [26],4 µg/mL
same,MIC,Staphylococcus aureus [27],2 µg/mL
same,MIC,Streptococcus pneumoniae [28],8 µg/mL
same,MIC,Enterococcus faecalis [30],16 µg/mL
same,MIC,Staphylococcus aureus [31],2 µg/mL
CCNC(=O)Nc1nc2cc(-c3cnc(OC)nc3)c(OC)cc2[nH]1,MIC,Staphylococcus aureus [1],16 µg/mL
same,MIC,Haemophilus influenzae [2],4 µg/mL
same,MIC,Enterococcus faecalis [3],> 64 µg/mL
same,MIC,Staphylococcus aureus [4],> 64 µg/mL
same,MIC,Enterococcus faecalis [5],8 µg/mL
same,MIC,Staphylococcus aureus [6],16 µg/mL
same,MIC,Streptococcus pneumoniae [32],0.5 µg/mL
same,MIC,Haemophilus influenzae [7],> 64 µg/mL
same,MIC,Enterococcus faecalis [8],1 µg/mL
same,MIC,Haemophilus influenzae [9],2 µg/mL
same,MIC,Staphylococcus aureus [10],2 µg/mL
same,MIC,Enterococcus faecalis [11],0.5 µg/mL
same,MIC,Staphylococcus aureus [12],8 µg/mL
same,MIC,Staphylococcus aureus [13],2 µg/mL
same,MIC,Staphylococcus aureus [14],2 µg/mL
same,MIC,Streptococcus pneumoniae [15],8 µg/mL
same,MIC,Staphylococcus aureus [16],8 µg/mL
same,MIC,Staphylococcus aureus [17],4 µg/mL
same,MIC,Haemophilus influenzae [18],4 µg/mL
same,MIC,Staphylococcus aureus [19],2 µg/mL
same,MIC,Staphylococcus aureus [20],8 µg/mL
same,MIC,Staphylococcus aureus [21],2 µg/mL
same,Inhibition,Staphylococcus aureus [22],20%
same,MIC,Haemophilus influenzae [23],2 µg/mL
same,MIC,Streptococcus pneumoniae [33],4 µg/mL
same,Inhibition,Staphylococcus aureus [24],20%
same,MIC,Enterococcus faecalis [25],1 µg/mL
same,MIC,Streptococcus pneumoniae [26],64 µg/mL
same,Activity,Escherichia coli,Dose-dependent effect
same,MIC,Staphylococcus aureus [27],8 µg/mL
same,MIC,Streptococcus pneumoniae [28],0.5 µg/mL
same,Inhibition,Staphylococcus aureus [29],80%
same,MIC,Enterococcus faecalis [30],> 64 µg/mL
same,MIC,Staphylococcus aureus [31],> 64 µg/mL
